In ChEMBL document CHEMBL2010768, “Optimization of Potent Inhibitors of P. falciparum Dihydroorotate Dehydrogenase for the Treatment of Malaria” (ACS Med Chem Lett, 2011):
Active and inactive are the calls of the source. No cut-off for these calls is given here.

Columns and labels:
[1] = target: T1, Cytochrome P450 1A2 (Homo sapiens, UniProt P05177); assay: Inhibition of human CYP1A2 using phenacetin as substrate after 10 mins by LC-MS/MS analysis; assay type: ADME
T1 sequence (P05177 whole entry): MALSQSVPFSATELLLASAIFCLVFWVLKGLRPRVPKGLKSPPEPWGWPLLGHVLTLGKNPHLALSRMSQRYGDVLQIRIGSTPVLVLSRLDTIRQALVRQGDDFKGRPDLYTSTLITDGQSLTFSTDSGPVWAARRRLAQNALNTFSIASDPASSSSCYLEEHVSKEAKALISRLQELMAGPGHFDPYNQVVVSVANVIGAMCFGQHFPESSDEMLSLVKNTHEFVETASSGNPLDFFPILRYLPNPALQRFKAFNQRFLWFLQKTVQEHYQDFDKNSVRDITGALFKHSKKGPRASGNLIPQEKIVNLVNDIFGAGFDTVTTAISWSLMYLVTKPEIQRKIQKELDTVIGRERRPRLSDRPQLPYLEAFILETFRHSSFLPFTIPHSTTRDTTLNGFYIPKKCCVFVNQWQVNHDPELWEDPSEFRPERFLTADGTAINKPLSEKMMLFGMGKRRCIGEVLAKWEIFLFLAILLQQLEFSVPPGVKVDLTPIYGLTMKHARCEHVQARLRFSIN

[2] = Clearance in rat at 1 mg/kg, iv by LC-MS/MS analysis; assay type: ADME, organism-based; design: dose 1 mg/kg, route intravenous; details: in vivo
[3] = Plasma protein binding in dog by LC-MS/MS analysis; assay type: ADME, cell-free, Canis lupus familiaris; details: read-out: PPB (converted)
[4] = test system: Canis familiaris; assay: Oral bioavailability in dog at 3 mg/kg by LC-MS/MS analysis; assay type: ADME, organism-based, Canis lupus familiaris; details: in vivo
[5] = test system: Plasmodium berghei; assay: Antimalarial activity against Plasmodium berghei ANKA infected in orally dosed mouse model compound administered at 9 hrs post-infection on first day followed by bid for subsequent 3 days; assay type: functional; details: po
In short: (§1)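 Oral dosing in mouse malaria models. Efficacy is expressed as ED50, ED90 and ED99 in mg/kg/day.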

[6] = test system: Plasmodium falciparum; assay: Antiplasmodial activity against Plasmodium falciparum 3D7 infected in […] after 72 hrs by SYBR green assay; assay type: functional, organism-based; details: 3D7, 72 h
[7] = AUC (0 to infinity) in rat at 1 mg/kg, iv by LC-MS/MS analysis; assay type: ADME, organism-based; design: time infinity, dose 1 mg/kg, route intravenous; details: plasma
[8] = Half life in dog at 1 mg/kg, iv by LC-MS/MS analysis; assay type: ADME, organism-based, Canis lupus familiaris; design: dose 1 mg/kg, route intravenous; details: in vivo
[9] = test system: Canis familiaris; assay: AUC (0 to infinity) in dog at 1 mg/kg, iv by LC-MS/MS analysis; assay type: ADME, organism-based, Canis lupus familiaris, Plasma; design: dose 1 mg/kg, route intravenous, time infinity; details: in vivo
[10] = test system: Salmonella typhimurium; assay: Mutagenic activity in Salmonella typhimurium 100 up to 100 uM by Ames test; assay type: toxicity, organism-based; details: salmonella enterica subsp. enterica serovar typhimurium
[11] = target: Cytochrome P450 2C9 (Homo sapiens, UniProt P11712); assay: Inhibition of human CYP2C9 using diclofenac as substrate after 10 mins by LC-MS/MS analysis; assay type: ADME
Sequence of Cytochrome P450 2C9 (P11712 whole entry): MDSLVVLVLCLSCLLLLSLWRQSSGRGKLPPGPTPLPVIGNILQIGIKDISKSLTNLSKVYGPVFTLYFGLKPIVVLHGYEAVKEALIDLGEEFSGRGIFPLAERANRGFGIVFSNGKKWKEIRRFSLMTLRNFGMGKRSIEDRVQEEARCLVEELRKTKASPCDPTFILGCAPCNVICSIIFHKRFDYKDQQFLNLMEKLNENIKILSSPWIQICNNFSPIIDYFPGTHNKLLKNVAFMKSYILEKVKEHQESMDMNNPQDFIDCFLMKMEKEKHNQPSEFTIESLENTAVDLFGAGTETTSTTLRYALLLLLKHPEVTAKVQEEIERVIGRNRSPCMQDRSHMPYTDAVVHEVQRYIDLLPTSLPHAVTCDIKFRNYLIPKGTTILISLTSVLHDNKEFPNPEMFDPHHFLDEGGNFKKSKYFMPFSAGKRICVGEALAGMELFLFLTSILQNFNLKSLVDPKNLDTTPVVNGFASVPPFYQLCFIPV

[12] = Toxicity in po dosed rat administered qd for 7 days measured after 7 days washout period; assay type: organism-based; details: in vivo
In short: (§2)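 Rats dosed orally once daily for 7 days at 0 (control), 50, 150, 450 and 600 mg/kg, then a 7-day washout. NOAEL determined, with Cmax and AUC reported at that exposure.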

[13] = test system: Canis familiaris; assay: AUC (0 to infinity) in dog at 3 mg/kg, po by LC-MS/MS analysis; assay type: ADME, organism-based, Canis lupus familiaris, Plasma; design: time infinity, dose 3 mg/kg, route oral; details: in vivo
[14] = test system: Salmonella typhimurium; assay: Mutagenic activity in S9-induced Salmonella typhimurium 1535 up to 100 uM by Ames test; assay type: toxicity, organism-based; details: salmonella enterica subsp. enterica serovar typhimurium
[15] = Cmax in rat at 50 to 600 mg/kg, po qd for 7 days measured after 7 days washout period; assay type: ADME, organism-based; design: dose 50-600 mg/kg, route oral; details: in vivo; in short: as §2
[16] = test system: Plasmodium berghei; assay: Inhibition of Plasmodium berghei DHODH after 20 mins by 2,6-dichloroindophenol-reduction based assay
[17] = Clearance in human liver microsomes by LC-MS/MS analysis; assay type: ADME, Microsome
In short: (§3)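 Liver microsome incubation. Predicted clearance is derived from a well-stirred model corrected for microsomal and protein binding.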

[18] = test system: Plasmodium vivax; assay: Inhibition of Plasmodium vivax DHODH after 20 mins by 2,6-dichloroindophenol-reduction based assay
[19] = Unbound fraction in human plasma; assay type: ADME, cell-free
[20] = Plasma protein binding in rat by LC-MS/MS analysis; assay type: ADME, cell-free; details: read-out: PPB (converted)
[21] = Permeability of the compound by parallel artificial membrane permeation assay; assay type: ADME; details: PAMPA; read-out: permeability
[22] = test system: Salmonella typhimurium; assay: Mutagenic activity in S9-induced Salmonella typhimurium 100 up to 100 uM by Ames test; assay type: toxicity, organism-based; details: salmonella enterica subsp. enterica serovar typhimurium
[23] = target: Cytochrome P450 3A4 (Homo sapiens, UniProt P08684); assay: Inhibition of human CYP3A4 using midazolam as substrate after 5 mins by LC-MS/MS analysis; assay type: ADME
Sequence of Cytochrome P450 3A4 (P08684 whole entry): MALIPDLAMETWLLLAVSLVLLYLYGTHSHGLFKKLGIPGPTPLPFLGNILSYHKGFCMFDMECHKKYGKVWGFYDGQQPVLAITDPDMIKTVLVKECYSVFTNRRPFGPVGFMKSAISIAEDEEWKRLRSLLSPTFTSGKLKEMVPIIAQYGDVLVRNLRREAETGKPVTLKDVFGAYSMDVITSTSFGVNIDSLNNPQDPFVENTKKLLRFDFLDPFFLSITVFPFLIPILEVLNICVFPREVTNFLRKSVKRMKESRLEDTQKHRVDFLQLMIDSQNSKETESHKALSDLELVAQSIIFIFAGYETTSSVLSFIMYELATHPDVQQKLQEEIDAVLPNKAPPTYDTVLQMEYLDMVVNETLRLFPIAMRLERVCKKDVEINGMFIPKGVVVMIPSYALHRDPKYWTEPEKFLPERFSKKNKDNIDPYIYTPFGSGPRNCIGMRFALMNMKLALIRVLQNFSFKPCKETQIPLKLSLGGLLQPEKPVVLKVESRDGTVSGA

[24] = target: Cytochrome P450 2C19 (Homo sapiens, UniProt P33261); assay: Inhibition of human CYP2C19 using S-mephenytoin as substrate after 45 mins by LC-MS/MS analysis; assay type: ADME
Sequence of Cytochrome P450 2C19 (P33261 whole entry): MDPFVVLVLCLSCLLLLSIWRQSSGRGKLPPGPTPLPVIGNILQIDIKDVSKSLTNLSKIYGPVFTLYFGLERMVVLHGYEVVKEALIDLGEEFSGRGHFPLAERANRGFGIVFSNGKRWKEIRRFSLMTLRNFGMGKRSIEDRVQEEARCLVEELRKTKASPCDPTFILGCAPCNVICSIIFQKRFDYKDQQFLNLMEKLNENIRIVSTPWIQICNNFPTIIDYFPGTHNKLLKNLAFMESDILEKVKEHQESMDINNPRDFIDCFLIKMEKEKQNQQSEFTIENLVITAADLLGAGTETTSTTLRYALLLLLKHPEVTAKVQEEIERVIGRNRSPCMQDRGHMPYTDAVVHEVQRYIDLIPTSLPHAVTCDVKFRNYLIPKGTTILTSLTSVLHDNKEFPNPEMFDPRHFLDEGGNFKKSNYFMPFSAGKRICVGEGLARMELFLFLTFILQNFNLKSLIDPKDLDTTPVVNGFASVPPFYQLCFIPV

[25] = Plasma protein binding in human by LC-MS/MS analysis; assay type: ADME, cell-free; details: read-out: PPB (converted)
[26] = target: T2, Dihydroorotate dehydrogenase (Plasmodium falciparum, UniProt Q54A96); assay: Inhibition of Plasmodium falciparum DHODH after 20 mins by 2,6-dichloroindophenol-reduction based assay
T2 sequence (Q54A96 whole entry): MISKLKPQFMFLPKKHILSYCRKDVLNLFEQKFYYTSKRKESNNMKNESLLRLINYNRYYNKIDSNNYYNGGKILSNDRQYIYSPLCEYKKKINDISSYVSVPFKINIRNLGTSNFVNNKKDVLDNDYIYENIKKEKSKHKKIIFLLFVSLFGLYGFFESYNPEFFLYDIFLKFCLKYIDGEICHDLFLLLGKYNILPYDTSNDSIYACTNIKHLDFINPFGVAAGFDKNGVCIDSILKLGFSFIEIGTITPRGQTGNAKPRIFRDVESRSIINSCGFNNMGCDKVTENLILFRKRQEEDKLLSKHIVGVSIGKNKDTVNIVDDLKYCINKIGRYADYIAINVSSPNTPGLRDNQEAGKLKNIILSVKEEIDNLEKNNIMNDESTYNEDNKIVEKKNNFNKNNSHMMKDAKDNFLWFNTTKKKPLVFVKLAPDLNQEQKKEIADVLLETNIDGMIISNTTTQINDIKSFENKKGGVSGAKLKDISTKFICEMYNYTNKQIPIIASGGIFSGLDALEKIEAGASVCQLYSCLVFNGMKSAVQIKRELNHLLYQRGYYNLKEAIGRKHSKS

[27] = Oral bioavailability in rat at 3 mg/kg by LC-MS/MS analysis; assay type: ADME, organism-based; details: in vivo
[28] = test system: Plasmodium falciparum; assay: Antimalarial activity against Plasmodium falciparum 3D70087/N9 infected in po dosed NOD-scid IL-2Rgamma-null mouse model compound administered bid for 4 to 7 days by FACS analysis; assay type: functional; details: 3D7 0087/N9, 4TO7, po; in short: as §1
[29] = target: Cytochrome P450 2D6 (Homo sapiens, UniProt P10635); assay: Inhibition of human CYP2D6 using bufuralol as substrate after 10 mins by LC-MS/MS analysis; assay type: ADME
Sequence of Cytochrome P450 2D6 (P10635 whole entry): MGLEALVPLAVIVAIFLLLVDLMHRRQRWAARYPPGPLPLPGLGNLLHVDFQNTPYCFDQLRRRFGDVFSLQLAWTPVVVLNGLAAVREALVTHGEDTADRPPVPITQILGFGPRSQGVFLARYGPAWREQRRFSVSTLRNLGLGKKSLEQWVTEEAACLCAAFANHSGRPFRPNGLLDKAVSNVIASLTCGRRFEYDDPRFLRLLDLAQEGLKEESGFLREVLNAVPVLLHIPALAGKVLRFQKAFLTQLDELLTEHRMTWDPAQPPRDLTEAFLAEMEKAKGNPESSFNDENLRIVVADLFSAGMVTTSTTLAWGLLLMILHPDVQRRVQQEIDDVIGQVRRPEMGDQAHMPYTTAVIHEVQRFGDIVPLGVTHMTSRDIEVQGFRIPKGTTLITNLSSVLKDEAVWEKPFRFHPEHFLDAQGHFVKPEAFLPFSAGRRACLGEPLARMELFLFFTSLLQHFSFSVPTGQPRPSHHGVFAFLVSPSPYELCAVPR

[30] = Clearance in dog at 1 mg/kg, iv by LC-MS/MS analysis; assay type: ADME, organism-based, Canis lupus familiaris; design: dose 1 mg/kg, route intravenous; details: in vivo
[31] = AUC in rat at 50 to 600 mg/kg, po qd for 7 days measured after 7 days washout period; assay type: ADME, organism-based; design: dose 50-600 mg/kg, route oral; details: plasma; in short: as §2
[32] = Volume of distribution at steady state in rat at 1 mg/kg, iv by LC-MS/MS analysis; assay type: ADME, organism-based; design: dose 1 mg/kg, route intravenous; details: in vivo, read-out: Vdss
[33] = AUC (0 to infinity) in rat at 3 mg/kg, po by LC-MS/MS analysis; assay type: ADME, organism-based; design: time infinity, dose 3 mg/kg, route oral; details: plasma
[34] = Plasma protein binding in mouse by LC-MS/MS analysis; assay type: ADME, cell-free; details: read-out: PPB (converted)
[35] = Volume of distribution at steady state in dog at 1 mg/kg, iv by LC-MS/MS analysis; assay type: ADME, organism-based, Canis lupus familiaris; design: dose 1 mg/kg, route intravenous; details: in vivo, read-out: Vdss
[36] = test system: Plasmodium falciparum; assay: Antiplasmodial activity against Plasmodium falciparum Dd2 infected in […] after 72 hrs by SYBR green assay; assay type: functional, organism-based; details: Dd2, 72 h
[37] = Half life in rat at 1 mg/kg, iv by LC-MS/MS analysis; assay type: ADME, organism-based; design: dose 1 mg/kg, route intravenous; details: in vivo
[38] = Cmax in dog at 3 mg/kg, po by LC-MS/MS analysis; assay type: ADME, organism-based, Canis lupus familiaris; design: dose 3 mg/kg, route oral; details: in vivo
[39] = test system: Salmonella typhimurium; assay: Mutagenic activity in Salmonella typhimurium TA98 up to 100 uM by Ames test; assay type: toxicity, organism-based; details: salmonella enterica subsp. enterica serovar typhimurium
[40] = test system: Salmonella typhimurium; assay: Mutagenic activity in Salmonella typhimurium 1535 up to 100 uM by Ames test; assay type: toxicity, organism-based; details: salmonella enterica subsp. enterica serovar typhimurium
[41] = test system: Salmonella typhimurium; assay: Mutagenic activity in S9-induced Salmonella typhimurium TA98 up to 100 uM by Ames test; assay type: toxicity, organism-based; details: salmonella enterica subsp. enterica serovar typhimurium
[42] = Cmax in rat at 3 mg/kg, po by LC-MS/MS analysis; assay type: ADME, organism-based; design: dose 3 mg/kg, route oral; details: in vivo
[43] = Clearance in mouse liver microsomes by LC-MS/MS analysis; assay type: ADME, Microsome; in short: as §3
[44] = target: Voltage-gated inwardly rectifying potassium channel KCNH2 (Homo sapiens, UniProt Q12809); assay: Inhibition of human ERG expressed in CHOK1 cells by whole cell voltage clamp assay; assay type: cell-based, CHO-K1; details: human, cho-k1
Sequence of Voltage-gated inwardly rectifying potassium channel KCNH2 (Q12809 whole entry): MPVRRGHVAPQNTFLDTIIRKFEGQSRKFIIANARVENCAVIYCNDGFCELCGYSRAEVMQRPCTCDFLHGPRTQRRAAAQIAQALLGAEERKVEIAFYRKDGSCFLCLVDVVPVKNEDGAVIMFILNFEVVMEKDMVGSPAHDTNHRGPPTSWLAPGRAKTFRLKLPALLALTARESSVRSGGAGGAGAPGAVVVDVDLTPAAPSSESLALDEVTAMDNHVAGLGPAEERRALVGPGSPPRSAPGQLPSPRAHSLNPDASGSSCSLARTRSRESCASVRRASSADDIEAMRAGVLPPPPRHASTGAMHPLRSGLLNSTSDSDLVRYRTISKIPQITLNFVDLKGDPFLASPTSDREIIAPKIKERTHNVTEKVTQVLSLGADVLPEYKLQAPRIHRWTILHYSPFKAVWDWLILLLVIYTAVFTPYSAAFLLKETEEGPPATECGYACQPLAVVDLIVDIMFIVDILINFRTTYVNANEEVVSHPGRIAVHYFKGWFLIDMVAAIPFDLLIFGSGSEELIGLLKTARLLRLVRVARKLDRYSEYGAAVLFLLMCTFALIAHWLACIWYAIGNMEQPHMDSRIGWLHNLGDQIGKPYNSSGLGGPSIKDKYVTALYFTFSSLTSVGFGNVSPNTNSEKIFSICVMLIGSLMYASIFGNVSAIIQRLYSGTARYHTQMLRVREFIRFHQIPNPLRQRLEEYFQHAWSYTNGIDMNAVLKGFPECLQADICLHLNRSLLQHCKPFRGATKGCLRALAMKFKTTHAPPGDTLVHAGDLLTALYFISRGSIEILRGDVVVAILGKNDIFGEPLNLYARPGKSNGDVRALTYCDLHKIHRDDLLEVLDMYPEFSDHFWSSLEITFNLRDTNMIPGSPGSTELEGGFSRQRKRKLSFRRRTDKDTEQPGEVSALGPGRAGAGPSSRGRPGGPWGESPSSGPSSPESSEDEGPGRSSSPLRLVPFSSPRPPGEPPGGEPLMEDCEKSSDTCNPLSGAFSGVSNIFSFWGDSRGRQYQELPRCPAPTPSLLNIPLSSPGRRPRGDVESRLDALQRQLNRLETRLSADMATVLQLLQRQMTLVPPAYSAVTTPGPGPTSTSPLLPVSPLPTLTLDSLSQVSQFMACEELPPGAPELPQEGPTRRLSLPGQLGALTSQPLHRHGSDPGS

## Cc1nc2c(C#N)cccc2n1-c1ccc(C(=O)NC2CC2)s1
[1]
  IC50: > 10000 nM
[2]
  clearance: 24 mL/min/kg
[3]
  fraction unbound: 0.312
[4]
  F: 19%
[5]
  ED50: 13 mg/kg/day
  ED90: 28 mg/kg/day
  ED99: 62 mg/kg/day
[6]
  IC50: 7 nM
[7]
  AUC(0-inf): 703 ng·h/mL
[8]
  half-life: 31.2 min
[9]
  AUC: 1500 ng·h/mL
[10]
  Activity: Non-toxic
[11]
  IC50: > 10000 nM
[12]
  NOAEL at 168 h: > 600 mg/kg
[13]
  AUC: 359 ng·h/mL
[14]
  Activity: Non-toxic
[15]
  Cmax: 29000 ng/mL
[16]
  inhibition: Active
[17]
  CLhep predicted: < 4 mL/min/kg
[18]
  inhibition: Active
[19]
  fraction unbound: 0.11
[20]
  fraction unbound: 0.22
[21]
  Papp: 49 ×10⁻⁶ cm/s
[22]
  Activity: Non-toxic
[23]
  IC50: > 10000 nM
[24]
  IC50: > 10000 nM
[25]
  fraction unbound: 0.112
[26]
  IC50: 40 nM
[27]
  bioavailability: 49%
[28]
  ED50: 13 mg/kg/day
  ED90: 27 mg/kg/day
  ED99: 60 mg/kg/day
[29]
  IC50: > 10000 nM
[30]
  clearance: 6.7 mL/min/kg
[31]
  AUC at 168 h: 328000 ng·h/mL
[32]
  Vd: 0.995 L/kg
[33]
  AUC(0-inf): 1040 ng·h/mL
[34]
  fraction unbound: 0.182
[35]
  Vd: 0.279 L/kg
[36]
  IC50: 10 nM
[37]
  half-life: 51 min
[38]
  Cmax: 1110 ng/mL
[39]
  Activity: Non-toxic
[40]
  Activity: Non-toxic
[41]
  Activity: Non-toxic
[42]
  Cmax: 618 ng/mL
[43]
  CLhep predicted: 26 mL/min/kg

## COc1cccc2c1nc(C)n2-c1ccc(C(=O)NC2CC2)s1
[1]; human, 10 min
  inhibition (INH): Not Active
[6]
  IC50: 49 nM
[11]; human, 10 min
  inhibition (INH): Not Active
[16]
  inhibition: Active
[17]
  CLhep predicted: 4 mL/min/kg
[18]
  inhibition: Active
[44]
  inhibition (INH): Not Active
[23]; human, 5 min
  inhibition (INH): Not Active
[24]; human, 0.75 h
  inhibition (INH): Not Active
[26]
  IC50: 162 nM
[29]; human, 10 min
  inhibition (INH): Not Active
[36]
  IC50: 109 nM
[43]
  CLhep predicted: > 72 mL/min/kg
